YB-1 expr inh = YB-1 expression inhibition. U2OS, qRT-PCR YB-1 vs CDIP delta delta Cp, 16 h; stronger effect = higher value; zero = DMSO, each unit about twofold. delta delta Cp (YB-1 minus CDIP) (concentration not given with the values). 30,000 compounds, 0.37% hits;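 active = delta delta Cp rounded down to an integer at or above 3, about 3 SD of DMSO wells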;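 also: higher means less YB-1 transcript or more CDIP transcript relative to DMSO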
T cruzi HTS = inhibitors of intracellular Trypanosoma cruzi; intracellular Trypanosoma cruzi in host cells, plate reader; activity score (inhibition), % at 5.01 µM; 22,000 compounds, 4.9% hits; in the data active = activity score above about 55%;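 also: parasites and compound incubated about four days before reading; 0% = median of neutral control wells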
INS-1E ATP HTS = rescue of cytokine-induced death in INS-1E beta cells; protection from cytokine-induced ATP loss, % at 10 µM; 20,000 compounds, 0.1% hits; INS-1E cytokine-induced death, ATP luminescence, 48 h; normalised: neutral wells 0, positive control 100;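 active = mean replicate protection from cytokine-induced ATP loss at least 50% and at least 75% of replicates each reaching 50%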
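Assay system: INS-1E rat cells / Quantity: 8000 cells per well / Medium: RPMI without phenol red, 5% FBS / Probe or stimulus: three-cytokine cocktail (IFN-γ, TNF-α, IL-1β) / Dosing: one compound concentration, pin transfer / Timing: 48 h co-treatment, 10 min post-lysis read / Technique: CellTiter-Glo luminescence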
* = called active by the depositor; x = not tested or not shown. Many of the other results were omitted from the sample, so hits are more common in it than they were.

SMILES	YB-1 expr inh	T cruzi HTS	INS-1E ATP HTS
C[C@H]1CN([C@@H](C)CO)C(=O)c2cccc(NC(=O)c3nc4ccccc4s3)c2O[C@@H]1CN(C)Cc1ccc(Cl)c(Cl)c1	-0.15	65*	-13
Oc1ccccc1CNCc1ccccn1	-0.18	x	x
COc1ccc(S(=O)(=O)N(C)C[C@H]2Oc3ccc(NC(=O)Nc4ccc(C(F)(F)F)cc4)cc3CC(=O)N([C@@H](C)CO)C[C@H]2C)cc1	0.17	65*	-12
CC(C)S(=O)(=O)N[C@@H]1CCN(Cc2ccc(OCCO)cc2)C1	0.17	x	x
C[C@@H]1CN([C@H](C)CO)C(=O)Cc2cc(NS(=O)(=O)c3ccc(Cl)cc3)ccc2O[C@@H]1CN(C)CC1CCCCC1	0.081	34	-3
O=C(Cc1ccccc1)NC1CCN(C(=O)C2CCC2)CC1	-0.76	x	x
C[C@@H]1CCCCO[C@@H](CN(C)S(=O)(=O)c2ccc(Cl)cc2)[C@@H](C)CN([C@H](C)CO)C(=O)c2cc(NS(=O)(=O)c3ccc(Cl)cc3)ccc2O1	-0.85	59*	-15
CC1(C)CC[C@]2(C(=O)O[C@@H]3O[C@H](CO[C@@H]4O[C@H](CO[C@@H]5O[C@H](CO)[C@@H](O)[C@H](O)[C@H]5O)[C@@H](O)[C@H](O)[C@H]4O)[C@@H](O)[C@H](O[C@@H]4O[C@H](CO)[C@@H](O)[C@H](O)[C@H]4O)[C@H]3O)CC[C@]3(C)C(=CCC4[C@@]5(C)CC[C@H](O)[C@@](C)(C(=O)O)C5CC[C@]43C)C2C1 (stereo partly specified)	-0.26	x	x
CC(Oc1ccccc1)C(=O)O (stereo unspecified)	0.14	x	x
CC(C)c1cc(CN2CCN(c3ccccc3)CC2)c(O)c(CN2CCN(c3ccccc3)CC2)c1	0.17	x	x
C[C@H](CO)N1C[C@H](C)[C@H](CN(C)C)Oc2ncc(-c3cccc(C(F)(F)F)c3)cc2C1=O	-0.41	81*	x
Cc1ccc(S(=O)(=O)N(C)C[C@@H]2Oc3ccc(NC(=O)Nc4ccc(C(F)(F)F)cc4)cc3C(=O)N([C@H](C)CO)C[C@@H]2C)cc1	0.23	26	-58
C[N+]1(CC(O)CN2CCCC2=O)CCCCCC1 (stereo unspecified)	-0.38	x	x
C[C@H](CO)N1C[C@H](C)[C@H](CN(C)Cc2ccc(C(F)(F)F)cc2)Oc2ccc(NC(=O)Cc3cn(C)c4ccccc34)cc2CC1=O	0.14	29	-8
c1ccc2c3c([nH]c2c1)[C@H]1C2CCC([C@@H]4CCCN[C@H]24)N1CC3 (stereo partly specified)	-0.2	x	x
COCCOC(=O)N1C(=O)[C@@]2(c3cc(C#Cc4ccc(OC)cc4)ccc31)[C@H](C(N)=O)[C@H]1C(=O)O[C@H](c3ccccc3)[C@H](c3ccccc3)N1[C@@H]2c1ccccc1OCCO	9.5*	x	x
CCSc1nc(O)c(C(C)CC)c(=O)[nH]1 (stereo unspecified)	-0.17	x	x
Cc1cc(C)cc(Oc2coc3cc(OCC(=O)NCc4ccccc4)ccc3c2=O)c1	0.029	x	x
Cc1noc(C)c1S(=O)(=O)Nc1ccc2c(c1)CC(=O)N([C@@H](C)CO)C[C@@H](C)[C@@H](CN(C)Cc1ccccc1)O2	-0.15	12	6
C[C@H]1CN([C@@H](C)CO)C(=O)Cc2cc(NS(=O)(=O)c3ccc(F)cc3)ccc2O[C@@H]1CN(C)Cc1ccc(-c2ccccc2)cc1	0.19	71*	-19
COc1ccc(CC(=O)NN2C(=O)CSCC2=O)cc1OC	0.54	x	x
C[C@@H]1CN([C@@H](C)CO)C(=O)c2cccc(NC(=O)C3CCCCC3)c2O[C@@H]1CN(C)Cc1ccc(C(=O)Nc2ccccc2N)cc1	-0.47	61*	47
C[C@H](CO)N1C[C@H](C)[C@H](CN(C)S(=O)(=O)c2ccccc2)Oc2ncc(C#Cc3ccc(C(F)(F)F)cc3)cc2C1=O	0.34	78*	x
COC(=O)c1cc(O)cc(OC)c1Oc1c(Cl)c(C)c(Cl)c(O)c1C(=O)O	-0.049	x	x
Cc1cccc(CN(C)C[C@@H]2Oc3ncc(-c4ccc(F)cc4)cc3C(=O)N([C@H](C)CO)C[C@@H]2C)c1	0.1	34	x
SMILES	YB-1 expr inh	T cruzi HTS	INS-1E ATP HTS
C[C@@H]1CN([C@H](C)CO)C(=O)c2cccc(NC(=O)CCCCCC(=O)Nc3ccccc3N)c2O[C@H]1CN(C)CC1CC1	0.15	59*	11
C[C@H]1CN([C@@H](C)CO)C(=O)Cc2cc(NC(=O)Nc3ccc(C(F)(F)F)cc3)ccc2O[C@H]1CN(C)CC1CCCCC1	-0.24	72*	-56
N#CC1=C(N)S[C@H](C(=O)c2ccccc2)[C@H]1c1ccc(Br)c(F)c1	-0.32	x	x
C[C@@H]1CN([C@H](C)CO)C(=O)c2cccc(NC(=O)c3nc4ccccc4s3)c2O[C@@H]1CN(C)Cc1ccc(-c2ccccc2)cc1	-0.11	34	-33
CNC[C@@H]1Oc2ncc(-c3cccc(C(F)(F)F)c3)cc2C(=O)N([C@H](C)CO)C[C@@H]1C	0.48	54	x
COc1ccc(CN(C)C[C@@H]2Oc3c(NC(=O)c4ccncc4)cccc3C(=O)N([C@@H](C)CO)C[C@H]2C)cc1	-0.028	79*	2
Cc1ccc(S(=O)(=O)N(C)C[C@H]2Oc3c(NC(=O)c4nc5ccccc5s4)cccc3C(=O)N([C@H](C)CO)C[C@H]2C)cc1	-0.45	16	4
CCOC(=O)COc1ccc(C23CC4CC(CC(C4)C2)C3)cc1	-0.81	x	x
COc1ccc(NC(=O)Nc2cccc3c2O[C@H](CN(C)Cc2ccncc2)[C@H](C)CN([C@@H](C)CO)C3=O)cc1	0.32	-18	1
C[C@H](CO)N1C[C@H](C)[C@H](CN(C)Cc2ccc(C(=O)Nc3ccccc3N)cc2)Oc2ccc(NC(=O)Cc3ccccc3)cc2CC1=O	-0.62	64*	45
C[C@H]1CN([C@@H](C)CO)C(=O)c2cccc(NC(=O)c3nc4ccccc4s3)c2O[C@H]1CN(C)C(=O)Nc1ccc(C(F)(F)F)cc1	0.24	79*	-73
C[C@@H]1O[C@@H](O[C@@H]2[C@@H](O)[C@H](C)O[C@@H](OC[C@H]3O[C@@H](Oc4c(-c5ccc(O)cc5)oc5cc(O)cc(O)c5c4=O)[C@H](O)[C@@H](O)[C@H]3O)[C@@H]2O)[C@H](O)[C@H](O)[C@H]1O	-0.33	x	x
C=C(C(=O)O)[C@@H]1CC[C@@]2(C)CCC=C(C)[C@@H]2C1	-0.12	x	x
C[C@@H]1CCCCO[C@@H](CN(C)C(=O)Nc2ccccc2)[C@@H](C)CN([C@H](C)CO)C(=O)c2cc(NC(=O)c3ccccc3)ccc2O1	-13	-9	-8
C=C[C@H]1CN2CC[C@H]1C[C@@H]2C(O)c1ccnc2ccc(OC)cc12 (stereo partly specified)	-0.45	x	x
O=C(CCCCC(=O)N/N=C/c1ccccc1C(=O)O)NO	-0.019	-19	9

Compound activity deposited in PubChem BioAssay by Broad Institute.
